An excerpt weighted towards active compounds, which were near 2.9% of everything screened.
S100A4 MyoIIA = inhibitors of S100A4-myosin IIA peptide binding, primary screen, biochemical, fluorescence polarization, TAMRA-MyoIIA peptide. inhibition, % at 10.7 µM. Protein S100-A4 (Homo sapiens), P26447. 360,000 compounds, 0.14% hits;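 active = mean inhibition of at least 70% across replicates, with every replicate also reaching that level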
Target sequence (P26447 whole entry, looked up): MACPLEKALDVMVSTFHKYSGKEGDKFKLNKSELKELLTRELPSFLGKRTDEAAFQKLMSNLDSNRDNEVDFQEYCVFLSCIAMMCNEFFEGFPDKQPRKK
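Test system: S100A4 monomer protein; Medium: HEPES pH 7.2 with CaCl2, KCl, NaCl, DTT, Triton; Probe or stimulus: TAMRA-labelled myosin IIA heavy-chain peptide probe, 5 nM; Doses: one dose per compound; Times: polarization read 5 min after assay mix addition, stable 5–60 min; Benchmarks: neutral control DMSO, positive control TFP.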
ERAP1 inh = human ERAP1 aminopeptidase inhibitors, primary screen, biochemical, single point, plate reader; recombinant ERAP1, Leu-AMC fluorescence, 60 min; 340,000 compounds, 0.15% hits; inhibition, % at 10.7 µM;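 active = mean replicate inhibition of at least 30%, or all replicates individually reaching that 30% level; inactive = mean below 30% and not every replicate reaching it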;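 note: 0% = neutral control wells and 100% = L-leucinethiol positive control wells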
DENV2 CPE rescue = inhibitors of DENV2 cytopathic effect, primary screen, cell-based, plate reader, single concentration; DENV2-infected cells, cytopathic effect rescue; 350,000 compounds, 1.7% hits; AID 651640, 2012; CPE inhibition, % at 9.99 µM; in the data active = CPE inhibition above about 20%, passing the limit was not always enough; tested in BHK-21 cells;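 note: 0% = median of neutral control wells and 100% = median of positive control wells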
SIRT5 inh = SIRT5 desuccinylase inhibitors, primary screen, biochemical, fluorescence imaging, single point, set 5 | Purified SirT5, succinyl-peptide AMC, trypsin-coupled fluorescence | inhibition, % at 15 µM | 330,000 compounds, 1.1% hits | AID 652115, 2013; in the data active = inhibition above about 15%
Target sequence (Q9NXA8 whole entry, looked up): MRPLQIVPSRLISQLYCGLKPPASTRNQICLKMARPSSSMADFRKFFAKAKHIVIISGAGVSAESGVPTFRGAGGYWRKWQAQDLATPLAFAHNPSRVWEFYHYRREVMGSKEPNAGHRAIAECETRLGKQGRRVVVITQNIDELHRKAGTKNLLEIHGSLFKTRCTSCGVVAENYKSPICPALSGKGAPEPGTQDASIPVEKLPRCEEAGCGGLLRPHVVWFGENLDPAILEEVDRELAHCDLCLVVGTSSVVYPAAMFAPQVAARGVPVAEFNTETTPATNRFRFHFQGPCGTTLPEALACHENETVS
CAL PDZ FP-1 = untagged CAL PDZ binding inhibitors, primary screen, biochemical, fluorescence polarization, HTS | Golgi-associated PDZ and coiled-coil motif-containing protein (Homo sapiens), Q9HD26 | purified CAL PDZ, TMR-peptide fluorescence polarization, 1 h | inhibition, % at 24.9 µM | 300,000 compounds, 0.92% hits | AID 602252, 2012;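 active = mean inhibition of at least 30% with at least half of replicates also reaching 30%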;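 note: 0% = DMSO neutral control and 100% = excess unlabeled competitor peptide PRC23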
CAL PDZ FP-2 = CAL PDZ peptide-binding inhibitors, primary screen, biochemical, fluorescence polarization, Cer-tagged CAL PDZ, HTS. Golgi-associated PDZ and coiled-coil motif-containing protein (Homo sapiens), Q9HD26. purified CAL PDZ, TMR-peptide fluorescence polarization, 1 h. inhibition, % at 20 µM. 330,000 compounds, 0.02% hits. AID 504414, 2011;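 active = highest replicate inhibition of at least 40%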;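 note: plate controls were DMSO neutral control wells for no effect and unlabeled competitor peptide control wells for full effect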
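Read-out basis: mP drop reported as inhibition | Assay system: Tagged CAL PDZ protein CerCALP, purified | Benchmarks: Unlabelled peptide for full inhibition, DMSO wells as neutral | Schedule: 1 h incubation at room temperature before polarization reading | Buffer or medium: Sodium phosphate/NaCl buffer pH 7.4 with TCEP, IgG, Thesit | Doses: Single point, 20 µM | Measured by: Fluorescence polarization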
Numbers without * were called inactive.

What do the screens show for `C[C@H](CO)N1C[C@H](C)[C@@H](CN(C)Cc2ccc(C(=O)O)cc2)Oc2ccc(NC(=O)C3CCCCC3)cc2C1=O`?
S100A4 MyoIIA: -26; ERAP1 inh: 0; DENV2 CPE rescue: -7; SIRT5 inh: -2

Results for CC(C)Cc1ccc(-c2cc3nc(NCCc4ccc(S(N)(=O)=O)cc4)ccn3n2)cc1 ?
S100A4 MyoIIA: 6; ERAP1 inh: 6; DENV2 CPE rescue: -5; SIRT5 inh: 20*

What do the screens show for `CO[C@@H]1CN(C)C(=O)c2ccc(NC(=O)Cc3ccccc3)cc2OC[C@H](C)N(CC2CC2)C[C@H]1C`?
S100A4 MyoIIA: -1; ERAP1 inh: -2; DENV2 CPE rescue: 4; SIRT5 inh: 3

What do the screens show for `C[C@H]1CN([C@@H](C)CO)C(=O)c2cccc(NC(=O)NC3CCCCC3)c2O[C@@H]1CN(C)S(C)(=O)=O`?
S100A4 MyoIIA: -2; ERAP1 inh: -3; DENV2 CPE rescue: 5; SIRT5 inh: -9

What do the screens show for `Cc1nc(N)sc1-c1csc(Nc2cccc(C(=O)O)c2)n1`?
S100A4 MyoIIA: -13; ERAP1 inh: -19; DENV2 CPE rescue: 4; SIRT5 inh: 27*; CAL PDZ FP-1: -5; CAL PDZ FP-2: -1

What do the screens show for `O=S(=O)(c1cccc(F)c1)N1CC[C@@H]2[C@H](CO)Nc3ccc(C#Cc4ccccc4F)cc3[C@@H]21`?
S100A4 MyoIIA: 4; ERAP1 inh: -2; DENV2 CPE rescue: 24*; SIRT5 inh: 3

Results for CN(C)CC(=O)Nc1ccc2c(c1)[C@@H]1C[C@@H](CC(=O)NC3CCCCC3)O[C@H](CO)[C@@H]1O2 ?
S100A4 MyoIIA: 2; ERAP1 inh: -2; DENV2 CPE rescue: 86*; SIRT5 inh: -2

How did O=C(C[C@@H]1C=C[C@@H](NC(=O)CN2CCOCC2)[C@H](CO)O1)NCCc1ccccc1 do in these assays?
S100A4 MyoIIA: 3; ERAP1 inh: 0; DENV2 CPE rescue: -1; SIRT5 inh: -1

How did C[C@@H](CN1C2=NC[C@H](Cc3ccccc3)N2C[C@H]1Cc1ccc(O)cc1)NC(=O)CCC1CCCCC1 do in these assays?
S100A4 MyoIIA: -1; ERAP1 inh: 0; DENV2 CPE rescue: 41*; SIRT5 inh: 0; CAL PDZ FP-1: -5; CAL PDZ FP-2: -1

How did COCC(=O)Nc1ccc2c(c1)[C@H]1C[C@H](CC(=O)NCc3ccccc3)O[C@@H](CO)[C@H]1O2 do in these assays?
S100A4 MyoIIA: -13; ERAP1 inh: 1; DENV2 CPE rescue: 21*; SIRT5 inh: 3

How did CCCNC(=O)N[C@H]1CC[C@H](CCn2cc(C3CC3)nn2)O[C@@H]1CO do in these assays?
S100A4 MyoIIA: -3; ERAP1 inh: 6; DENV2 CPE rescue: -8; SIRT5 inh: 1

What do the screens show for `C[C@@H]1CN([C@@H](C)CO)C(=O)c2cc(NS(=O)(=O)c3ccc(Cl)cc3)ccc2O[C@@H]1CN(C)C(=O)Nc1cccc2ccccc12`?
S100A4 MyoIIA: -6; ERAP1 inh: 1; DENV2 CPE rescue: 2; SIRT5 inh: 2

What do the screens show for `Cc1noc(C)c1NC(=O)N(C)C[C@@H]1Oc2ccc(NC(=O)Nc3ccc(C(F)(F)F)cc3)cc2CC(=O)N([C@@H](C)CO)C[C@@H]1C`?
S100A4 MyoIIA: 0; ERAP1 inh: -5; DENV2 CPE rescue: 1; SIRT5 inh: 4

How did C[C@H](CO)N1C[C@H](C)[C@@H](CN(C)C(=O)c2ccccn2)Oc2ncc(-c3ccccc3F)cc2C1=O do in these assays?
S100A4 MyoIIA: 25; ERAP1 inh: 0; DENV2 CPE rescue: 21*; SIRT5 inh: 0

How did C[C@@H]1CN([C@H](C)CO)C(=O)c2cc(NS(=O)(=O)c3ccccc3)ccc2O[C@@H](C)CCCCO[C@H]1CN(C)C(=O)Nc1ccc(C(F)(F)F)cc1 do in these assays?
S100A4 MyoIIA: -4; ERAP1 inh: -6; DENV2 CPE rescue: 10; SIRT5 inh: 4

How did COc1cc([N+](=O)[O-])ccc1NC(=O)NCC1CCN(Cc2ccc(Cl)cc2)CC1 do in these assays?
S100A4 MyoIIA: -8; ERAP1 inh: 1; DENV2 CPE rescue: -1; SIRT5 inh: -2; CAL PDZ FP-1: 46*

What do the screens show for `CO[C@H]1CN(C)C(=O)c2ccc(NC(=O)C3CCC3)cc2OC[C@H](C)N(C(=O)NC(C)C)C[C@H]1C`?
S100A4 MyoIIA: -1; ERAP1 inh: -4; DENV2 CPE rescue: -1; SIRT5 inh: -1

What do the screens show for `C[C@H]1CN([C@@H](C)CO)C(=O)c2cc(NC(=O)C3CC3)ccc2O[C@@H]1CN(C)Cc1ccc(C(F)(F)F)cc1`?
S100A4 MyoIIA: 9; ERAP1 inh: -5; DENV2 CPE rescue: -6; SIRT5 inh: 0

What do the screens show for `Cc1ccc(Nc2nc3ccccc3n3cnnc23)cc1C`?
S100A4 MyoIIA: -6; ERAP1 inh: -2; DENV2 CPE rescue: -3; SIRT5 inh: 1; CAL PDZ FP-1: -13; CAL PDZ FP-2: -1

What do the screens show for `CO[C@@H]1CN(C)C(=O)c2cc(NC(=O)C3CC3)ccc2OC[C@H](C)N(C)C[C@H]1C`?
S100A4 MyoIIA: -44; ERAP1 inh: -2; DENV2 CPE rescue: inconclusive; SIRT5 inh: 12

Results for COc1ccc(NC(=O)N(C)C[C@H]2Oc3ccc(NC(=O)NC(C)C)cc3C(=O)N([C@H](C)CO)C[C@H]2C)cc1 ?
S100A4 MyoIIA: -11; ERAP1 inh: -1; DENV2 CPE rescue: 34*; SIRT5 inh: 2

Results for COc1ccc(S(=O)(=O)Nc2ccc3c(c2)C(=O)N([C@@H](C)CO)C[C@H](C)[C@H](CN(C)C(=O)NC2CCCCC2)OCCCC[C@@H](C)O3)cc1 ?
S100A4 MyoIIA: 14; ERAP1 inh: 1; DENV2 CPE rescue: -6; SIRT5 inh: 3

Results for COc1ccc(CNC(=O)C[C@H]2C=C[C@H](NC(=O)c3ccc4c(c3)OCO4)[C@H](CO)O2)cc1 ?
S100A4 MyoIIA: 5; ERAP1 inh: 2; DENV2 CPE rescue: 61*; SIRT5 inh: -4

How did COc1ccc2c(c1)c1nnc(SCC(=O)Nc3ccccc3F)nc1n2C do in these assays?
S100A4 MyoIIA: 1; ERAP1 inh: 2; DENV2 CPE rescue: 51*; SIRT5 inh: -5; CAL PDZ FP-1: 2; CAL PDZ FP-2: 1

Results for CN1C(=O)c2cc(NC(=O)Cc3cccs3)ccc2OC[C@H]2O[C@H](CC(=O)N[C@H]3CCN(Cc4ccccc4)C3)CC[C@@H]21 ?
S100A4 MyoIIA: 96*; ERAP1 inh: 1; DENV2 CPE rescue: -1; SIRT5 inh: 4

From PubChem
